The source of these data is ChEMBL document CHEMBL1649503, “Alkoxyalkyl esters of 9-(s)-(3-hydroxy-2-phosphonomethoxypropyl) adenine are potent and selective inhibitors of hepatitis B virus (HBV) replication in vitro and in HBV transgenic mice in vivo” (Antimicrob Agents Chemother, 2009).

The test system of data set [1] is Hepatitis B virus. As to the kind of experiment: Antiviral activity against wild type HBV infected in human HuH7 cells assessed as decrease in viral transient transfection after 5 days. As to conditions: Huh-7, 5 days.
Data set [2] relates to Hepatitis B virus. In words: Antiviral activity against HBV harboring RNA polymerase M204I mutant gene infected in human HuH7 cells assessed as decrease in viral transient transfection after 5 days. The conditions noted are these: Huh-7, 5 days.
The test system of data set [3] is Hepatitis B virus. As to the kind of experiment: Antiviral activity against HBV harboring RNA polymerase M204V mutant gene infected in human HuH7 cells assessed as decrease in viral transient transfection after 5 days. The conditions noted are these: Huh-7, 5 days.
Data set [4] relates to Hepatitis B virus. As to the kind of experiment: Antiviral activity against HBV harboring RNA polymerase L180M/M204V mutant gene infected in human HuH7 cells assessed as decrease in viral transient transfection after 5 days. The conditions noted are these: Huh-7, 5 days.
Data set [5] deals with Hepatitis B virus. In words: Antiviral activity against HBV harboring RNA polymerase N236T mutant gene infected in human HuH7 cells assessed as decrease in viral transient transfection […]. Type of data set: functional, organism-based. The conditions noted are these: Huh-7. In short, it runs like this: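 Lamivudine- and adefovir-resistant HBV mutants introduced into Huh7 cells by transient transfection. Compounds were tested in a 5-day assay.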

Data set [6] has as its system Hepatitis B virus. In words: Antiviral activity against HBV harboring RNA polymerase L180M mutant gene infected in human HuH7 cells assessed as decrease in viral transient transfection after 5 days. As to conditions: Huh-7, 5 days.
For data set [7], the system named is Hepatitis B virus. As to the kind of experiment: Antiviral activity against HBV infected in transgenic mouse assessed as decrease in liver viral DNA level at 4 mg/kg, po administered daily for 14 days measured post last dose. The class given is functional. The conditions noted are these: for ED50: Hepatitis B virus, Liver, 336 h; for ED90: dose 4 mg/kg. In short, it runs like this:
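Homozygous male and female HBV transgenic mice (founder 1.3.32; 22.2 ± 2.8 g) received drug in distilled water by oral gavage, 0.1 ml/10 g, at 7 µmol/kg (4 mg/kg) daily for 14 days. About 0.1 g liver was lysed at necropsy, and DNA was extracted with phenol-chloroform. HBV DNA was measured by qPCR normalized to GAPDH, using duplicate CTs against a dilution standard curve, in relative units/µg cell DNA.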

Data set [8] is described as follows: Cytotoxicity against human HepG2(2.2.15) cells after 24 hrs by neutral red assay. Type of data set: cell-based. In short, it runs like this:
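2.2.15 cells, RPMI 1640 with 2% FBS, dosed daily for nine consecutive days. Viability was read by neutral red uptake, absorbance of internalized dye at 510, 24 h after the last treatment, three cultures per concentration.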

The nature of data set [9]: Selectivity index, ratio of CC50 for human HepG2(2.2.15) cells to EC50 for HBV infected in human HepG2(2.2.15) cells. The method, boiled down: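 Ratio from two 2.2.15 readouts after nine daily doses in RPMI/2% FBS. Extracellular HBV DNA was measured by quantitative blot hybridization and cytotoxicity by neutral red uptake (three cultures per concentration), both 24 h after the final dose.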

The subject of data set [10] is Hepatitis B virus. In words: Antiviral activity against HBV infected in human HepG2(2.2.15) cells assessed as decrease in extracellular viral DNA level after 24 hrs by blot hybridization assay. The class given is functional, organism-based. As to conditions: HepG2 2.2.15, 24 h. In short, it runs like this:
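Confluent 2.2.15 cells in RPMI 1640 with 2% FBS got nine consecutive daily doses, with medium replaced daily with drug-containing medium. Six wells per concentration over two replicate plates. Cells were pelleted from the medium, which was kept at 4°C and not frozen. Extracellular HBV DNA was quantified by blot hybridization 24 h after the last dose.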

In data set [11] the test system is HepG2. In words: Drug metabolism in human HepG2 cells assessed as HPMPAp uptake at 10 uM after 48 hrs. Type of data set: ADME, cell-based. The conditions noted are these: hepg2, 48 h.
The subject of data set [12] is HepG2. In words: Drug metabolism in human HepG2 cells assessed as HPMPA uptake at 10 uM after 24 hrs. The conditions noted are these: hepg2, 24 h. The class given is ADME, cell-based. The method, boiled down:
(§1)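 Nearly confluent HepG2 flasks got 14C-labeled drug (final 10 µM, 50 mCi/mmol) for 24 h. Cells were washed with cold PBS, lysed in water by two freeze-thaw cycles and sonication, then extracted with cold TCA (8% final) and centrifuged at 4°C. Supernatant was counted and analyzed by SAX ion-exchange HPLC, with metabolites assigned by retention versus reference standards.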

The test system of data set [13] is HepG2. As to the kind of experiment: Drug metabolism in human HepG2 cells assessed as unidentified metabolite uptake at 10 uM after 24 hrs. The class given is ADME, cell-based. The conditions noted are these: hepg2, 24 h. In short, it runs like this: as §1
The subject of data set [14] is HepG2. In words: Drug metabolism in human HepG2 cells assessed as HPMPApp uptake at 10 uM after 48 hrs. Type of data set: ADME, cell-based. As to conditions: hepg2, 48 h.
For data set [15], the system named is HepG2. In words: Drug metabolism in human HepG2 cells assessed as unidentified metabolite uptake at 10 uM after 48 hrs. Type of data set: ADME, cell-based. The conditions noted are these: hepg2, 48 h.
The subject of data set [16] is HepG2. In words: Drug metabolism in human HepG2 cells assessed as HPMPA uptake at 10 uM after 48 hrs. Type of data set: ADME, cell-based. The conditions noted are these: hepg2, 48 h.
The test system of data set [17] is HepG2. In words: Drug metabolism in human HepG2 cells assessed as HPMPAp uptake at 10 uM after 24 hrs. The class given is ADME, cell-based. As to conditions: hepg2, 24 h. In short, it runs like this: as §1
Data set [18] deals with HepG2. In words: Drug metabolism in human HepG2 cells assessed as HPMPApp uptake at 10 uM after 24 hrs. The class given is ADME, cell-based. The conditions noted are these: hepg2, 24 h. In short, it runs like this:
as §1

pEC50: −log10 of the molar value.

For the compound `Nc1ccn([C@@H]2CS[C@H](CO)O2)c(=O)n1` [LAMIVUDINE], the 90% effect concentration (EC90) was 3 µM in the data set on Hepatitis B virus [1]; > 100 µM in the data set with Hepatitis B virus [2]; > 100 µM in the data set with Hepatitis B virus [3]; > 100 µM in the data set on Hepatitis B virus [4]; 1.5 µM in the data set on Hepatitis B virus [5]; 41 µM in the data set with Hepatitis B virus [6]. In addition, the pEC50 is < 4.00 with Hepatitis B virus [2]; < 4.00 with Hepatitis B virus [3]; < 4.00 with Hepatitis B virus [4]; 6.52 in the data set with Hepatitis B virus [5]; 4.80 with Hepatitis B virus [6].

For `CC(C)(C)C(=O)OCOP(=O)(COCCn1cnc2c(N)ncnc21)OCOC(=O)C(C)(C)C` [ADEFOVIR DIPIVOXIL], the pEC50 in the data set on Hepatitis B virus [1] was 5.70; in the data set on Hepatitis B virus [2], 5.62; in the data set on Hepatitis B virus [3], 5.82; in the data set on Hepatitis B virus [4], 5.60; in the data set on Hepatitis B virus [5], 4.85; in the data set with Hepatitis B virus [6], 5.59. For the same compound, the EC90 was determined as 7 µM with Hepatitis B virus [1]; 8 µM in the data set with Hepatitis B virus [2]; 7.2 µM in the data set with Hepatitis B virus [3]; 7.6 µM in the data set with Hepatitis B virus [4]; 52 µM in the data set with Hepatitis B virus [5]; 7.3 µM in the data set with Hepatitis B virus [6]. The ED50 in the data set with Hepatitis B virus [7] turned out to be 0.2 µmol/kg. Also, in the data set on Hepatitis B virus [7], the ED90 was 3.6 µmol/kg.

As for `CCCCCCCCCCCCCCCCCCOCCOP(=O)(O)CO[C@H](CO)Cn1cnc2c(N)ncnc21`, in the data set with Hepatitis B virus [7], the ED50 stood at 0.35 µmol/kg and the ED90 was found to be 6.91 µmol/kg. Moreover, the CC50 at 24 h in data set [8] is > 300 µM. The “Selectivity Index” value in data set [9] is reported as >1422. In addition, in the data set with Hepatitis B virus [10], the pEC50 is 7.12 and the EC90 stood at 0.211 µM.

In the case of `CC(C)CCCCCCCCCCCCCCOCCCOP(=O)(O)CO[C@H](CO)Cn1cnc2c(N)ncnc21`, in the data set with Hepatitis B virus [7], the ED50 was found to be 0.082 µmol/kg and the ED90 was found to be 2.96 µmol/kg. Besides, the CC50 at 24 h in [8] was > 300 µM. The “Selectivity Index” value in data set [9] is reported as >1657. Moreover, in the data set on Hepatitis B virus [10], the negative logarithm of the EC50 (pEC50) was 7.23 and the EC90 was found to be 0.181 µM.

Consider `Nc1ncnc2c1ncn2C[C@@H](CO)OCP(=O)(O)O`, for which the Drug uptake was 70 pmol in the data set with HepG2 [11]; 26 pmol with HepG2 [12]; 33 pmol in the data set on HepG2 [13]; 13 pmol in the data set on HepG2 [14]; 62 pmol in the data set on HepG2 [15]; 10 pmol in the data set with HepG2 [16]. Besides, the Drug uptake with HepG2 [17] is 27 pmol; in the data set with HepG2 [18], 34 pmol. In data set [8], the CC50 at 24 h was > 300 µM. Besides, the “Selectivity Index” value in [9] is reported as >60. Moreover, in the data set with Hepatitis B virus [10], the pEC50 is 5.92. The EC90 with Hepatitis B virus [10] was 5.05 µM.
